From PMC8209782 (Bioorganic & medicinal chemistry, 2020)

Tests used:
[1] = test system: other kallikreins; assay: Protease panel assay; format: biochemical, human; conditions: up to 10 μM
Summary of the method: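 Human kallikreins in a 23-protease panel run by a contract lab, with enzyme conditions tabulated in the supplement. […] Fluorogenic AMC peptide substrates; fluorescence increase followed as a time course. The initial linear slope (signal/min) was used to derive IC50.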

[2] = target: T1, HNE (Homo sapiens, UniProt P08246); assay: In vitro HNE enzyme assay with pNa substrate; format: biochemical
T1 sequence (P08246 30-267): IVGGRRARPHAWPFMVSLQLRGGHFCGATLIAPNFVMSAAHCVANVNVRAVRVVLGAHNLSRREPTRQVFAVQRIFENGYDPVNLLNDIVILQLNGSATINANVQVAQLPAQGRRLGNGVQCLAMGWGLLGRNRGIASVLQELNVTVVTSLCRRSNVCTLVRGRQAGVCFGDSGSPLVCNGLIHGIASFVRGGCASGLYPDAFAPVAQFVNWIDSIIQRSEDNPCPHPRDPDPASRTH

C/C=C1\NC(=O)[C@@H](NC(=O)[C@@H](NC(=O)[C@H](C)NC(=O)C/C(C)=C/Cl)[C@@H](C)CC)[C@@H](C)OC(=O)[C@H](C(C)C)NC(=O)[C@H](Cc2ccc(O)cc2)N(C)C(=O)[C@H](Cc2ccccc2)N2C(=O)[C@H](CC[C@H]2O)NC1=O [Tutuilamide A]
effect on other kallikreins (selectivity profiling) [1]: without affecting
fold less active than lyngbyastatin 7 against HNE [2]: 1.5 fold
